In ChEMBL document CHEMBL3045880, “Design and syntheses of novel N-(benzothiazol-5-yl)-4,5,6,7-tetrahydro-1H-isoindole-1,3(2H)-dione and N-(benzothiazol-5-yl)isoindoline-1,3-dione as potent protoporphyrinogen oxidase inhibitors” (J Agric Food Chem, 2011):

What was measured:
[1] = test system: Digitaria sanguinalis; test: Herbicidal activity against Digitaria sanguinalis (hairy crabgrass) assessed as growth inhibition at 150 g/ha postemergence treatment measured after 15 days by Greenhouse test; format: functional; settings: post-emergence, 360 h, read-out: GI
Method in brief: (§1)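 Test compounds were made up as 100 g/L emulsifiable concentrates (DMF solvent, Tween-80 emulsifier) and diluted with water. About 20 seeds were sown 1–3 cm deep in clay soil (pH 6.5, 1.6% organic matter) in 9.5 cm pots, kept at 15–30 °C and 50% RH. Postemergence spray was applied to dicots at the 2-leaf stage and monocots at the 1-leaf stage. Controls were untreated and solvent-treated. Injury was scored visually at 15 days, with three replicates.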

[2] = test system: Digitaria sanguinalis; test: Herbicidal activity against Digitaria sanguinalis (hairy crabgrass) assessed as growth inhibition at 37.5 g/ha postemergence treatment measured after 15 days by Greenhouse test; format: functional; settings: post-emergence, 360 h, read-out: GI
Method in brief: (§2)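 Postemergence greenhouse pot test. About 20 seeds per pot, sown 1-3 cm deep in clay soil (pH 6.5, 1.6% organic matter). Plants grown at 15-30 °C and 50% relative humidity. Compounds were made up as 100 g/L emulsifiable concentrates in DMF with Tween-80, then diluted in water. Dicots were sprayed at the 2-leaf stage and monocots at the 1-leaf stage. Controls were untreated and solvent-treated. Injury was scored visually after 15 days, three replicates per treatment.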

[3] = test system: Amaranthus retroflexus; test: Herbicidal activity against Amaranthus retroflexus assessed as growth inhibition at 75 g/ha postemergence treatment measured after 15 days by Greenhouse test; format: functional; settings: post-emergence, 360 h, read-out: GI; method in brief: as §2
[4] = test system: Abutilon theophrasti; test: Herbicidal activity against Abutilon theophrasti (velvetleaf) assessed as growth inhibition at 37.5 g/ha postemergence treatment measured after 15 days by Greenhouse test; format: functional; settings: post-emergence, 360 h, read-out: GI; method in brief: as §2
[5] = test system: Amaranthus retroflexus; test: Herbicidal activity against Amaranthus retroflexus assessed as growth inhibition at 37.5 g/ha postemergence treatment measured after 15 days by Greenhouse test; format: functional; settings: post-emergence, 360 h, read-out: GI; method in brief: as §2
[6] = test system: Abutilon theophrasti; test: Herbicidal activity against Abutilon theophrasti (velvetleaf) assessed as growth inhibition at 75 g/ha postemergence treatment measured after 15 days by Greenhouse test; format: functional; settings: post-emergence, 360 h, read-out: GI; method in brief: as §2
[7] = test system: Eclipta prostrata; test: Herbicidal activity against Eclipta prostrata assessed as growth inhibition at 75 g/ha postemergence treatment measured after 15 days by Greenhouse test; format: functional; settings: post-emergence, 360 h, read-out: GI; method in brief: as §2
[8] = molecular target: T1, Protoporphyrinogen oxidase (Homo sapiens) (UniProt P50336); test: Inhibition of Homo sapiens (human) recombinant protoporphyrinogen oxidase by fluorescence detection
T1 sequence (whole entry): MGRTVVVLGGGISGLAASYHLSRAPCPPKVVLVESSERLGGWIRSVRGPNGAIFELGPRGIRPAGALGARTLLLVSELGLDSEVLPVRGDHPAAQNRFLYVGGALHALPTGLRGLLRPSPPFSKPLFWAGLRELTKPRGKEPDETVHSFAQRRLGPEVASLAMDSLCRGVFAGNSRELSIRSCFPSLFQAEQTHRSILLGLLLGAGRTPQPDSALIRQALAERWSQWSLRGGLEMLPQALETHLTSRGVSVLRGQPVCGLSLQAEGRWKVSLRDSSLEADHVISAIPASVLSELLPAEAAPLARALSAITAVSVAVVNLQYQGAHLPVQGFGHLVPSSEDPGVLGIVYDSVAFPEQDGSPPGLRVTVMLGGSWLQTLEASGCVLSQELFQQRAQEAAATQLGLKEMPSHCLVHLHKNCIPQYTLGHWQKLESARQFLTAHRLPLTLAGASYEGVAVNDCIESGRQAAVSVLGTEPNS

[9] = test system: Setaria faberi; test: Herbicidal activity against Setaria faberi (Giant Foxtail) assessed as growth inhibition at 150 g/ha postemergence treatment measured after 15 days by Greenhouse test; format: functional; settings: post-emergence, 360 h, read-out: GI; method in brief: as §1
[10] = test system: Echinochloa crus-galli; test: Herbicidal activity against Echinochloa crus-galli (barnyard grass) assessed as growth inhibition at 150 g/ha postemergence treatment measured after 15 days by Greenhouse test; format: functional; settings: post-emergence, 360 h, read-out: GI; method in brief: as §1
[11] = test system: Eclipta prostrata; test: Herbicidal activity against Eclipta prostrata assessed as growth inhibition at 37.5 g/ha postemergence treatment measured after 15 days by Greenhouse test; format: functional; settings: post-emergence, 360 h, read-out: GI; method in brief: as §2
[12] = test system: Eclipta prostrata; test: Herbicidal activity against Eclipta prostrata assessed as growth inhibition at 150 g/ha postemergence treatment measured after 15 days by Greenhouse test; format: functional; settings: post-emergence, 360 h, read-out: GI; method in brief: as §1
[13] = test system: Echinochloa crus-galli; test: Herbicidal activity against Echinochloa crus-galli (barnyard grass) assessed as growth inhibition at 75 g/ha postemergence treatment measured after 15 days by Greenhouse test; format: functional; settings: post-emergence, 360 h, read-out: GI; method in brief: as §2
[14] = test system: Brassica juncea; test: Herbicidal activity against Brassica juncea assessed as growth inhibition at 150 g/ha postemergence treatment measured after 15 days by Greenhouse test; format: functional; settings: post-emergence, 360 h, read-out: GI; method in brief: as §1
[15] = test system: Abutilon theophrasti; test: Herbicidal activity against Abutilon theophrasti (velvetleaf) assessed as growth inhibition at 150 g/ha postemergence treatment measured after 15 days by Greenhouse test; format: functional; settings: post-emergence, 360 h, read-out: GI; method in brief: as §1
[16] = test system: Amaranthus retroflexus; test: Herbicidal activity against Amaranthus retroflexus assessed as growth inhibition at 150 g/ha postemergence treatment measured after 15 days by Greenhouse test; format: functional; settings: post-emergence, 360 h, read-out: GI; method in brief: as §1
[17] = test system: Setaria faberi; test: Herbicidal activity against Setaria faberi (Giant Foxtail) assessed as growth inhibition at 75 g/ha postemergence treatment measured after 15 days by Greenhouse test; format: functional; settings: post-emergence, 360 h, read-out: GI; method in brief: as §2
[18] = test system: Brassica juncea; test: Herbicidal activity against Brassica juncea assessed as growth inhibition at 37.5 g/ha postemergence treatment measured after 15 days by Greenhouse test; format: functional; settings: post-emergence, 360 h, read-out: GI; method in brief: as §2
[19] = test system: Digitaria sanguinalis; test: Herbicidal activity against Digitaria sanguinalis (hairy crabgrass) assessed as growth inhibition at 75 g/ha postemergence treatment measured after 15 days by Greenhouse test; format: functional; settings: post-emergence, 360 h, read-out: GI; method in brief: as §2
[20] = test system: Setaria faberi; test: Herbicidal activity against Setaria faberi (Giant Foxtail) assessed as growth inhibition at 37.5 g/ha postemergence treatment measured after 15 days by Greenhouse test; format: functional; settings: post-emergence, 360 h, read-out: GI; method in brief: as §2
[21] = test system: Brassica juncea; test: Herbicidal activity against Brassica juncea assessed as growth inhibition at 75 g/ha postemergence treatment measured after 15 days by Greenhouse test; format: functional; settings: post-emergence, 360 h, read-out: GI; method in brief: as §2
[22] = test system: Echinochloa crus-galli; test: Herbicidal activity against Echinochloa crus-galli (barnyard grass) assessed as growth inhibition at 37.5 g/ha postemergence treatment measured after 15 days by Greenhouse test; format: functional; settings: post-emergence, 360 h, read-out: GI; method in brief: as §2

Cc1nn(-c2cc(NS(C)(=O)=O)c(Cl)cc2Cl)c(=O)n1C(F)F [SULFENTRAZONE] was tested, and the inhibition of growth at 150 g/ha [1] was 60%, the inhibition of growth at 37.5 g/ha [2] was 50% and the inhibition of growth at 75 g/ha [3] was 80%. For the same compound, the inhibition of growth at 37.5 g/ha [4] was 80%, the inhibition of growth at 37.5 g/ha [5] was 80% and the inhibition of growth at 75 g/ha [6] was 80%. It also gave an inhibition of growth at 75 g/ha [7] of 80%, a Ki [8] of 0.72 µM and an inhibition of growth at 150 g/ha [9] of less than 50%. It also gave an inhibition of growth at 150 g/ha [10] of 60%, an inhibition of growth at 37.5 g/ha [11] of 80% and an inhibition of growth at 150 g/ha [12] of 80%. It also gave an inhibition of growth at 75 g/ha [13] of 50%, an inhibition of growth at 150 g/ha [14] of 80% and an inhibition of growth at 150 g/ha [15] of 80%. The inhibition of growth at 150 g/ha [16] was 80%, the inhibition of growth at 75 g/ha [17] was less than 50% and the inhibition of growth at 37.5 g/ha [18] was 60%. For the same compound, the inhibition of growth at 75 g/ha [19] was 50%, the inhibition of growth at 37.5 g/ha [20] was less than 50% and the inhibition of growth at 75 g/ha [21] was 80%. For the same compound, the inhibition of growth at 37.5 g/ha [22] was 50%.
